Data as given in paper PMC9302689 (British Journal of Clinical Pharmacology, 2022).
Marks after values point to notes of the source that are not given here.

Legend:
healthy male subjects [1] = assay: NeuroCart pupillometry; format: in vivo, human; conditions: 12-hour post-dose period
Outline: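 In healthy men given a single dose or placebo, both eyes were photographed simultaneously with the head in a support. This was done twice pre-dose and at 0.5–10 h post-dose. Change from baseline over 12 h was analysed by MMRM against pooled placebo, with baseline as covariate.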

dogs [2] = assay: Preclinical dog cardiovascular study; format: in vivo; conditions: any dose
neuronal abnormalities = assay: Preclinical test for neuronal abnormalities; format: in vivo; conditions: up to a HED of 3360 mg
dogs [3] = assay: Preclinical multiple dose toxicology study in dogs; format: in vivo
healthy male subjects [4] = assay: Serum neuro-endocrine hormones; format: in vivo, human; conditions: for Cortisol (ng/ml), LSM CFB / Cortisol (ng/ml), estimate of difference compared to placebo / Prolactin (ng/ml), LSM CFB / Prolactin (ng/ml), estimate of difference compared to placebo: 2 hours post-dose, serum
Outline: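 Serum was sampled pre-dose and at 0.25–36 h after a single dose or placebo in healthy men. Cortisol was measured by validated LC–MS/MS (LLOQ 2.00 ng/mL) and prolactin by time-resolved fluoroimmunoassay (LLOQ 0.260 ng/mL). Values were ln-transformed and analysed by MMRM using the 2-h post-dose data, with baseline as covariate and pooled placebo as reference, then back-transformed.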

[5] = Preclinical pharmacokinetic studies; format: in vivo; conditions: dogs and rats, oral administration

CN1CCC23CCCCC2C1Cc1ccc(C(N)=O)cc13 (stereo not drawn) [ALKS 7119, (9α, 13α)‐17‐methylmorphinan‐3‐carboxamide]
Left pupil/iris ratio, LSM CFB (healthy male subjects [1]; 3 mg single oral dose): 0.01 | Right pupil/iris ratio, LSM CFB (healthy male subjects [1]; 3 mg single oral dose): 0.02 | Left pupil/iris ratio, LSM CFB (healthy male subjects [1]; 10 mg single oral dose): 0.04 | Right pupil/iris ratio, LSM CFB (healthy male subjects [1]; 10 mg single oral dose): 0.03 | Left pupil/iris ratio, LSM CFB (healthy male subjects [1]; 25 mg single oral dose): 0.04 | Right pupil/iris ratio, LSM CFB (healthy male subjects [1]; 25 mg single oral dose): 0.03 | Left pupil/iris ratio, LSM CFB (healthy male subjects [1]; 50 mg single oral dose): 0.05 | Right pupil/iris ratio, LSM CFB (healthy male subjects [1]; 50 mg single oral dose): 0.07 | Left pupil/iris ratio, LSM CFB (healthy male subjects [1]; 75 mg single oral dose): 0.04 | Right pupil/iris ratio, LSM CFB (healthy male subjects [1]; 75 mg single oral dose): 0.03 | Left pupil/iris ratio, LSM CFB (healthy male subjects [1]; 100 mg single oral dose): 0.04 | Right pupil/iris ratio, LSM CFB (healthy male subjects [1]; 100 mg single oral dose): 0.05 | Left pupil/iris ratio, LSM CFB (healthy male subjects [1]; 125 mg single oral dose): 0.04 | Right pupil/iris ratio, LSM CFB (healthy male subjects [1]; 125 mg single oral dose): 0.05 | Left pupil/iris ratio, LSM CFB (healthy male subjects [1]; 150 mg single oral dose): 0.03 | Right pupil/iris ratio, LSM CFB (healthy male subjects [1]; 150 mg single oral dose): 0.05 | Left pupil/iris ratio, LSM CFB (healthy male subjects [1]; 175 mg single oral dose): 0.05 | Right pupil/iris ratio, LSM CFB (healthy male subjects [1]; 175 mg single oral dose): 0.06 | Left pupil/iris ratio, LSM CFB (healthy male subjects [1]; 200 mg single oral dose): 0.08 | Right pupil/iris ratio, LSM CFB (healthy male subjects [1]; 200 mg single oral dose): 0.06 | QT intervals (dogs [2]): No changes in QT intervals | Potential to induce neuronal abnormalities (neuronal abnormalities): no potential to induce neuronal abnormalities | human equivalent dose (HED) of NOAEL (dogs [3]; dog NOAEL): 97.2 mg | NOAEL (dogs [3]; dogs, multiple dose toxicology): 3 mg/kg | Cortisol (ng/ml), LSM CFB (healthy male subjects [4]; 3 mg single oral dose): −22.9 % change | Cortisol (ng/ml), estimate of difference compared to placebo (healthy male subjects [4]; 3 mg single oral dose): −3.6 (−31.1, 34.9) P = .83 % change | Prolactin (ng/ml), LSM CFB (healthy male subjects [4]; 3 mg single oral dose): −3.6 % change | Prolactin (ng/ml), estimate of difference compared to placebo (healthy male subjects [4]; 3 mg single oral dose): −3.2 (−26.9; 28.3) P = .82 % change | Cortisol (ng/ml), LSM CFB (healthy male subjects [4]; 10 mg single oral dose): 8.9 % change | Cortisol (ng/ml), estimate of difference compared to placebo (healthy male subjects [4]; 10 mg single oral dose): −31.8 (−51.3; −4.5) P = .03 ^* % change | Prolactin (ng/ml), LSM CFB (healthy male subjects [4]; 10 mg single oral dose): −15.3 % change | Prolactin (ng/ml), estimate of difference compared to placebo (healthy male subjects [4]; 10 mg single oral dose): 10.1 (−16.9; 45.9) P = .50 % change | Cortisol (ng/ml), LSM CFB (healthy male subjects [4]; 25 mg single oral dose): −20.8 % change | Cortisol (ng/ml), estimate of difference compared to placebo (healthy male subjects [4]; 25 mg single oral dose): −6.2 (−32.9; 31.3) P = .71 % change | Prolactin (ng/ml), LSM CFB (healthy male subjects [4]; 25 mg single oral dose): 8.0 % change | Prolactin (ng/ml), estimate of difference compared to placebo (healthy male subjects [4]; 25 mg single oral dose): −13.6 (−34.8; 14.5) P = .31 % change | Cortisol (ng/ml), LSM CFB (healthy male subjects [4]; 50 mg single oral dose): 12.7 % change | Prolactin (ng/ml), LSM CFB (healthy male subjects [4]; 50 mg single oral dose): 66.0 % change | Cortisol (ng/ml), LSM CFB (healthy male subjects [4]; 75 mg single oral dose): 36.5 % change | Cortisol (ng/ml), estimate of difference compared to placebo (healthy male subjects [4]; 75 mg single oral dose): −45.5 (−61.1; −23.8) P < .01 ^* % change | Prolactin (ng/ml), LSM CFB (healthy male subjects [4]; 75 mg single oral dose): 63.4 % change | Prolactin (ng/ml), estimate of difference compared to placebo (healthy male subjects [4]; 75 mg single oral dose): −42.9 (−56.9; −24.3) P < .01 ^* % change | Cortisol (ng/ml), LSM CFB (healthy male subjects [4]; 100 mg single oral dose): 70.3 % change | Cortisol (ng/ml), estimate of difference compared to placebo (healthy male subjects [4]; 100 mg single oral dose): −56.4 (−68.8; −38.9) P < .01 ^* % change | Prolactin (ng/ml), LSM CFB (healthy male subjects [4]; 100 mg single oral dose): 72.0 % change | Prolactin (ng/ml), estimate of difference compared to placebo (healthy male subjects [4]; 100 mg single oral dose): −45.8 (−59.1; −28.1) P < .01 ^* % change | Cortisol (ng/ml), LSM CFB (healthy male subjects [4]; 125 mg single oral dose): 52.6 % change | Cortisol (ng/ml), estimate of difference compared to placebo (healthy male subjects [4]; 125 mg single oral dose): −51.3 (−65.2; −31.8) P < .01 ^* % change | Prolactin (ng/ml), LSM CFB (healthy male subjects [4]; 125 mg single oral dose): 28.0 % change | Prolactin (ng/ml), estimate of difference compared to placebo (healthy male subjects [4]; 125 mg single oral dose): −27.1 (−45.1; −3.3) P = .03 ^* % change | Cortisol (ng/ml), LSM CFB (healthy male subjects [4]; 150 mg single oral dose): 84.4 % change | Cortisol (ng/ml), estimate of difference compared to placebo (healthy male subjects [4]; 150 mg single oral dose): −59.7 (−71.2; −43.6) P < .01 ^* % change | Prolactin (ng/ml), LSM CFB (healthy male subjects [4]; 150 mg single oral dose): 106.9 % change | Prolactin (ng/ml), estimate of difference compared to placebo (healthy male subjects [4]; 150 mg single oral dose): −54.9 (−66.0; −40.2) P < .01 ^* % change | Cortisol (ng/ml), LSM CFB (healthy male subjects [4]; 175 mg single oral dose): 53.6 % change | Cortisol (ng/ml), estimate of difference compared to placebo (healthy male subjects [4]; 175 mg single oral dose): −51.6 (−65.4; −32.3) P < .01 ^* % change | Prolactin (ng/ml), LSM CFB (healthy male subjects [4]; 175 mg single oral dose): 81.7 % change | Prolactin (ng/ml), estimate of difference compared to placebo (healthy male subjects [4]; 175 mg single oral dose): −48.7 (−61.3; −32.0) P < .01 ^* % change | Cortisol (ng/ml), LSM CFB (healthy male subjects [4]; 200 mg single oral dose): 64.7 % change | Cortisol (ng/ml), estimate of difference compared to placebo (healthy male subjects [4]; 200 mg single oral dose): −54.9 (−67.8; −36.9) P < .01 ^* % change | Prolactin (ng/ml), LSM CFB (healthy male subjects [4]; 200 mg single oral dose): 111.3 % change | Prolactin (ng/ml), estimate of difference compared to placebo (healthy male subjects [4]; 200 mg single oral dose): −55.8 (−66.7; −41.5) P < .01 ^* % change | Serum cortisol, increase vs placebo (estimate of difference) (healthy male subjects [4]; from dose levels ≥50 mg): 51.7 % change | Serum prolactin, increase vs placebo (estimate of difference) (healthy male subjects [4]; from dose levels ≥50 mg): 77.9 % change | median time to maximum plasma concentration (tmax) [5]: 30 min
